High-throughput results from PubChem.
NR1D1 modulator: modulators of Rev-erb alpha DNA binding, primary screen, biochemical, FITC-DNA, fluorescence polarization, uHTS | Nuclear receptor subfamily 1 group D member 1 (Homo sapiens), P20393 | Rev-erbα–FITC-DNA binding, 90 min | activity, % at 10 µM | 0.79% of 370,000 active;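 active = activity above about 14%, limit read from the data; passing the limit was not always enough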;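 note: 0% = DMSO wells with 35 nM protein and 100% = DMSO wells with 750 nM protein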
NR2E3 ag-1: inhibitors of NR2E3-RetCOR corepressor binding, primary screen, NR2E3 agonist project, biochemical, TR-FRET, GST-NR2E3, biotin-RetCOR. 1536-well. inhibition of corepressor binding, % at 4.78 µM. 0.12% of 320,000 active. AID 2300, 2010;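 active = percent inhibition above the cutoff of mean plus 3 SD of all tested compounds, set per screening campaign, cut at about 20% in these data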;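 note: 0% = DMSO wells and 100% = biotin wells as full block of FRET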
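Assay system: NR2E3–RetCOR corepressor complex. Quantity: 1.35 nM GST-NR2E3. Buffer or medium: pH 7.5 Tris-based buffer. Reagent: biotinylated RetCOR corepressor at 7 nM final. Schedule: 5 h at 4 °C. Detection: TR-FRET, emission read at 617 and 671 nm. Replicates: one well per compound, singlicate testing.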
PG9 binder: binders of HIV-1 gp120 antibody PG9, primary screen, biochemical, TR-FRET; HIV-1 gp120 / PG9 antibody interaction; TR-FRET gp120-PG9 antibody binding; inhibition, % at 6.7 µM; 0.43% of 360,000 active; in the data active = inhibition above about 8.5%
VLA-4 inh: inhibition in human VLA-4 binding assay, primary screen, VLA-4 allosteric modulator project, MLPCN library, flow cytometry, VLA-4 expressing cells | Integrin alpha-4 (Homo sapiens), P13612 | ligand binding flow cytometry | inhibition, % (about 7 µM as worked out from the volumes in the protocol) | 0.2% of 330,000 active; in the data active = inhibition above about 50%
Target sequence (P13612 whole entry, looked up): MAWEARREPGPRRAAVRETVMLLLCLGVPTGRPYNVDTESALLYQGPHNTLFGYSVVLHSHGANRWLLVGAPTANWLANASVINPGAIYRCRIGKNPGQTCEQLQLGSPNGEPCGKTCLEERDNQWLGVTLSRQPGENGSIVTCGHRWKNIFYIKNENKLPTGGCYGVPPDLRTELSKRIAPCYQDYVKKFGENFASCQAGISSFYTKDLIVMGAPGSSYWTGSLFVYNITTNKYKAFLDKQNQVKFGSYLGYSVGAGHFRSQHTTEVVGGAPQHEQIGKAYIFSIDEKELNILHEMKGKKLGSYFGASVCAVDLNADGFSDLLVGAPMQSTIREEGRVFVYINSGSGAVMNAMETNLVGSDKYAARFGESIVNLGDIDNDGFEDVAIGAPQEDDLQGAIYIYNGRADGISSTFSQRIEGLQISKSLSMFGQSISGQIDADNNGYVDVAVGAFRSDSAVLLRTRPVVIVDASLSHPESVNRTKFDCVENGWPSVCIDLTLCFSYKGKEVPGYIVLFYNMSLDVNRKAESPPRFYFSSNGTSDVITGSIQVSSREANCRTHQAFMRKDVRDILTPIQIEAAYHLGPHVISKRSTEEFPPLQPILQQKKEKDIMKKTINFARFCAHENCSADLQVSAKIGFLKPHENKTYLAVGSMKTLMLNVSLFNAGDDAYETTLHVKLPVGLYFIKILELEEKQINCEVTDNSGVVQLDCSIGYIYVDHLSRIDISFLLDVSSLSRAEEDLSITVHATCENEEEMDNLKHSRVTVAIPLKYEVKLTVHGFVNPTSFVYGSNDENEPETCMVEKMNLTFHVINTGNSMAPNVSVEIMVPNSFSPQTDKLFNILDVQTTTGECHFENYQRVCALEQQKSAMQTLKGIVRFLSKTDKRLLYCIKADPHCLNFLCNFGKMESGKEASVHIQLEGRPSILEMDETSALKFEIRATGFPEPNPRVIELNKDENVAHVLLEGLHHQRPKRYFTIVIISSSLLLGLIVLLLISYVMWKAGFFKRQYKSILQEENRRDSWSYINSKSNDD
NR2E3 ag-2: NR2E3 agonists in two-hybrid cells, primary screen, cell-based, luminescence, CHO-S, Gal4-NCOR/VP16-NR2E3; luciferase; inhibition of corepressor binding, % at 3.98 µM; 0.35% of 360,000 active; AID 602229, 2012;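 active = inhibition above the mean of all tested compounds plus 3 SD, cut at about 70% in these data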;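 note: 0% = DMSO with NR2E3 transfected cells and 100% = cells lacking NR2E3 construct; higher means lower luciferase signal from less NR2E3 corepressor binding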
NR2E3 ag confirm: NR2E3 agonist confirmation in cells, cell-based, luminescence, CHO-S two-hybrid. shares compounds with NR2E3 ag-2. CHO-S mammalian two-hybrid NR2E3-NCOR, luciferase luminescence. inhibition, % at 3.98 µM. 51% of 2,300 active. AID 624378, 2012;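 active = average inhibition above a cutoff equal to the mean inhibition of all tested compounds plus one SD, cut at about 70% in these data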;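 note: 0% = DMSO in NR2E3 cells and 100% = DMSO in cells lacking NR2E3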
GAL4-VP16 luc: GAL4-VP16 reporter modulators, confirmation, counter-screen for NR2E3 agonist project, cell-based, luminescence, CHO-S, high throughput; shares compounds with NR2E3 ag-2; CHO-S GAL4-VP16 luciferase reporter; inhibition, % at 3.98 µM; 29% of 2,300 active; AID 624379, 2012;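 active = mean inhibition above a cutoff equal to the average over all tested compounds plus one standard deviation, cut at about 70% in these data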;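 note: luciferase from a UAS reporter driven by GAL4-VP16 transactivation; 0% = DMSO with VP16-transfected cells and 100% = DMSO with cells lacking VP16; higher means less reporter light so more repression of VP16 activity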
Starred values were filed as active, the others as inactive. Hits are enriched below; roughly 1.6% of the tested compounds scored in any of these assays.

How did COc1ccccc1-c1noc(-c2cccnc2)n1 do in these assays?
NR1D1 modulator: 2; NR2E3 ag-1: 5; PG9 binder: -1; VLA-4 inh: 2; NR2E3 ag-2: -39

How did CCCCCCCCN1CCS(=O)(=O)N(Cc2ccc(C)cc2)C(C(=O)OC)C1 (centres undefined) do in these assays?
NR1D1 modulator: 1

Results for COc1ccc2nc(N3CCCC(C(=O)NCCCN4C(C)CCCC4C)C3)sc2c1 (centres undefined) ?
NR1D1 modulator: 1; NR2E3 ag-1: 1; PG9 binder: -1; VLA-4 inh: 11; NR2E3 ag-2: -24

Results for Cc1cc(N2CCOCC2)ccc1/C=C\[N+](=O)[O-] ?
NR1D1 modulator: -1; NR2E3 ag-1: 1; PG9 binder: -7; VLA-4 inh: 17; NR2E3 ag-2: 32

How did Cc1oc(-c2ccc3c(c2)OCCO3)cc1C(=O)O do in these assays?
NR1D1 modulator: -3; NR2E3 ag-1: 4; PG9 binder: -2; VLA-4 inh: -4; NR2E3 ag-2: 59; NR2E3 ag confirm: 61; GAL4-VP16 luc: 50

How did COc1ccc(CCN(C)C(=O)c2cc(-c3ccc(C)cc3)nc3ccccc23)cc1OC do in these assays?
NR1D1 modulator: 11; NR2E3 ag-1: 3; PG9 binder: -3; VLA-4 inh: -3; NR2E3 ag-2: -25

What do the screens show for `Cc1cc(NC(=O)Cc2ccccc2)c2ccccc2n1`?
NR1D1 modulator: 5; NR2E3 ag-1: 0; PG9 binder: -1; VLA-4 inh: 4; NR2E3 ag-2: 64; NR2E3 ag confirm: 87*; GAL4-VP16 luc: 69

What do the screens show for `CCn1c(SCc2c(F)cccc2F)nc2sc3c(c2c1=O)CCCC3`?
NR1D1 modulator: 7

How did C[C@]12CCC(=O)C=C1CCC1C2C(=O)C[C@@]2(C)C1CC[C@]2(O)C(=O)CO (some centres undefined) do in these assays?
NR1D1 modulator: -5

What do the screens show for `O=c1cc(CCl)[nH]c2nc3ccccc3n12`?
NR1D1 modulator: -4; NR2E3 ag-1: 1; PG9 binder: -2; VLA-4 inh: -4; NR2E3 ag-2: 17

Results for CCCS(=O)(=O)NC(=O)C1(C)CCN(C(=O)c2cc(C)on2)C1 (centres undefined) ?
NR1D1 modulator: -3; PG9 binder: 3; NR2E3 ag-2: -17

What do the screens show for `NC(=S)N/N=C\c1c(OCc2ccccc2Cl)ccc2ccccc12`?
NR1D1 modulator: -6; NR2E3 ag-1: 2; PG9 binder: -1; VLA-4 inh: 3; NR2E3 ag-2: 94*; NR2E3 ag confirm: -16; GAL4-VP16 luc: -3

How did C=CCn1c(C)cc(C(=O)COc2ccc(C)nc2[N+](=O)[O-])c1C do in these assays?
NR1D1 modulator: -2; NR2E3 ag-1: 0; PG9 binder: -1; VLA-4 inh: 3; NR2E3 ag-2: 71*; NR2E3 ag confirm: 71*; GAL4-VP16 luc: 53

What do the screens show for `Cc1ccc(S(=O)(=O)N2[C@@H](c3ccc(C(C)(C)C)cc3)C(C(=O)O)=CC[C@H]2c2ccc(Cl)cc2)cc1`?
NR1D1 modulator: -8; PG9 binder: -3; VLA-4 inh: 23; NR2E3 ag-2: 99*; NR2E3 ag confirm: 99*; GAL4-VP16 luc: 66

How did COCCCNC(=O)C[C@H]1C[C@@]2(C(=O)OC)C(=C[C@H](C3CCCC3)O[C@@H]2C)N(CCc2ccc(OC)c(OC)c2)C1=O do in these assays?
NR1D1 modulator: 1

Results for COC(=O)[C@]12CCCCC=C1N(Cc1ccc(OC)cc1)C(=O)[C@@H]2CC(=O)NCCc1ccccc1OC ?
NR1D1 modulator: 8

What do the screens show for `O=S(=O)(Nc1cc(Cl)ccc1-n1cncn1)c1cc(Br)ccc1Br`?
NR1D1 modulator: 2; NR2E3 ag-1: 0; PG9 binder: -1; VLA-4 inh: 10; NR2E3 ag-2: 92*; NR2E3 ag confirm: 99*; GAL4-VP16 luc: 85*

Results for COC(=O)Cn1c(=NC(=O)C(C)(C)C)sc2c(C)cc(C)cc21 ?
NR1D1 modulator: -5; NR2E3 ag-1: 2; PG9 binder: 0; VLA-4 inh: 36; NR2E3 ag-2: 20

What do the screens show for `CSC(=S)NN=C(C)c1cccc(C)n1`?
NR1D1 modulator: 4; PG9 binder: -2; NR2E3 ag-2: 66; NR2E3 ag confirm: 38; GAL4-VP16 luc: 32

What do the screens show for `N#Cc1cc2c(nc1SCC(=O)N1CCOCC1)CCCCC2`?
NR1D1 modulator: -3; NR2E3 ag-1: 5; PG9 binder: 0; VLA-4 inh: 11; NR2E3 ag-2: 73*; NR2E3 ag confirm: 29; GAL4-VP16 luc: 0

How did O=[N+]([O-])c1cc(C(F)(F)F)cc([N+](=O)[O-])c1NCCNC(=S)Nc1ccc(Cl)c(Cl)c1 do in these assays?
NR1D1 modulator: 9; NR2E3 ag-1: 2; PG9 binder: -1; VLA-4 inh: -5; NR2E3 ag-2: 65; NR2E3 ag confirm: 98*; GAL4-VP16 luc: 25

How did Cc1csc2c(N3CCN(C(=O)c4ccc(C(C)(C)C)cc4)CC3)ncnc12 do in these assays?
NR1D1 modulator: -2; NR2E3 ag-1: -4; PG9 binder: 2; VLA-4 inh: -2; NR2E3 ag-2: 77*; NR2E3 ag confirm: 97*; GAL4-VP16 luc: 84*

What do the screens show for `COC(=O)C1=C(C)N(Cc2ccc(C(F)(F)F)cc2)C(=NCC2CC2)NC1c1cccc(Cl)c1` (centres undefined)?
NR1D1 modulator: 1; PG9 binder: 1

How did Cc1ccc(C(=O)OCC(=O)NCCC2=CCCCC2)cc1N do in these assays?
NR1D1 modulator: -2; NR2E3 ag-1: 4; PG9 binder: 0; VLA-4 inh: -5; NR2E3 ag-2: -26

How did Cc1cc(=O)[nH]c(SCC(=O)Nc2ccc(Br)cc2)c1C#N do in these assays?
NR1D1 modulator: 2; NR2E3 ag-1: -3; PG9 binder: 1; VLA-4 inh: 12; NR2E3 ag-2: 78*; NR2E3 ag confirm: 98*; GAL4-VP16 luc: 90*
